# ChEMBL document CHEMBL4270599, “Synthesis of a 3'-C-ethynyl-β-d-ribofuranose purine nucleoside library: Discovery of C7-deazapurine analogs as potent antiproliferative nucleosides” (Eur J Med Chem, 2018)
# What was measured:
# K562 [1] = test: Growth inhibition of human K562 cells assessed as cell growth at 10^-4 M incubated for 48 hrs by sulforhodamine B assay relative to control; type: functional; conditions: K562, 48 h, read-out: Activity
# HCT-15 = test: Growth inhibition of human HCT15 cells assessed as cell growth at 10^-7 M incubated for 48 hrs by sulforhodamine B assay relative to control; type: functional; conditions: HCT-15, 48 h, read-out: Activity
# CCRF-CEM = test: Growth inhibition of human CCRF-CEM cells assessed as cell growth at 10^-4 M incubated for 48 hrs by sulforhodamine B assay relative to control; type: functional; conditions: read-out: Activity
# OVCAR-5 = test: Growth inhibition of human OVCAR5 cells assessed as cell growth at 10^-5 M incubated for 48 hrs by sulforhodamine B assay relative to control; type: functional; conditions: OVCAR-5, 48 h, read-out: Activity
# ACHN = test: Growth inhibition of human ACHN cells assessed as cell growth at 10^-7 M incubated for 48 hrs by sulforhodamine B assay relative to control; type: functional; conditions: read-out: Activity
# K562 [2] = test: Growth inhibition of human K562 cells assessed as cell growth at 10^-6 M incubated for 48 hrs by sulforhodamine B assay relative to control; type: functional; conditions: K562, 48 h, read-out: Activity
# SNB-19 = test: Growth inhibition of human SNB19 cells assessed as cell growth at 10^-8 M incubated for 48 hrs by sulforhodamine B assay relative to control; type: functional; conditions: SNB-19, 48 h, read-out: Activity
# M14 [3] = test: Cytotoxicity against human M14 cells after 48 hrs by SRB assay; type: functional; conditions: M14, 48 h; for GI50: read-out: GI50; for CC50: read-out: LC50 (the source's name); for TGI: read-out: TGI
# SR = test: Growth inhibition of human SR cells assessed as cell growth at 10^-7 M incubated for 48 hrs by sulforhodamine B assay relative to control; type: functional; conditions: read-out: Activity
# SF-295 = test: Growth inhibition of human SF295 cells assessed as cell growth at 10^-6 M incubated for 48 hrs by sulforhodamine B assay relative to control; type: functional; conditions: SF-295, 48 h, read-out: Activity
# UACC-257 [4] = test: Growth inhibition of human UACC257 cells assessed as cell growth at 10^-5 M incubated for 48 hrs by sulforhodamine B assay relative to control; type: functional; conditions: UACC-257, 48 h, read-out: Activity
# Malme-3M = test: Cytotoxicity against human MALME-3M cells after 48 hrs by SRB assay; type: functional; conditions: for GI50: read-out: GI50; for CC50: read-out: LC50 (the source's name); for TGI: read-out: TGI
# HCT-116 [5] = test: Growth inhibition of human HCT116 cells assessed as cell growth at 10^-8 M incubated for 48 hrs by sulforhodamine B assay relative to control; type: functional; conditions: HCT-116, 48 h, read-out: Activity
# HMEC-1 = test: Antiproliferative activity against HMEC1 cells after 4 days by Coulter counter method; type: cell-based; conditions: Homo sapiens, HMEC-1, 96 h
# Summary of the method: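 Primary HUVEC, primary HMVEC-d and the HMEC-1 line seeded at 20,000 cells/well in gelatin-coated plates in EC growth medium (EGM2). After overnight incubation, 5-fold compound dilutions added. Cells proliferated four days with compound, then trypsinized and counted by Coulter counter to derive IC₅₀.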
# M14 [6] = test: Growth inhibition of human M14 cells assessed as cell growth at 10^-7 M incubated for 48 hrs by sulforhodamine B assay relative to control; type: functional; conditions: M14, 48 h, read-out: Activity
# A498 [7] = test: Growth inhibition of human A498 cells assessed as cell growth at 10^-6 M incubated for 48 hrs by sulforhodamine B assay relative to control; type: functional; conditions: A498, 48 h, read-out: Activity
# EKVX = test: Growth inhibition of human EKVX cells assessed as cell growth at 10^-8 M incubated for 48 hrs by sulforhodamine B assay relative to control; type: functional; conditions: read-out: Activity
# SNB-75 = test: Growth inhibition of human SNB75 cells assessed as cell growth at 10^-7 M incubated for 48 hrs by sulforhodamine B assay relative to control; type: functional; conditions: SNB-75, 48 h, read-out: Activity
# L1210 = test: Antiproliferative activity against mouse L1210 cells after 48 hrs by Coulter counter method; type: functional, cell-based; conditions: L1210, 48 h
# Summary of the method: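 Cell count assay in 96-well microtiter plates; (5–7.5) × 10⁴ tumor cells per well plus test compound. Cells proliferated at 37 °C in humidified CO₂-controlled atmosphere, 48 h for murine leukemia L1210, 72 h for human lymphocytic CEM and cervix carcinoma HeLa. Counted by Coulter counter; IC₅₀ is the concentration that inhibits proliferation by 50%.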
# A498 [8] = test: Cytotoxicity against human A498 cells after 48 hrs by SRB assay; type: functional; conditions: A498, 48 h; for GI50: read-out: GI50; for CC50: read-out: LC50 (the source's name); for TGI: read-out: TGI
# SK-MEL-2 = test: Cytotoxicity against human SK-MEL-2 cells after 48 hrs by SRB assay; type: functional; conditions: SK-MEL-2, 48 h; for GI50: read-out: GI50; for CC50: read-out: LC50 (the source's name); for TGI: read-out: TGI
# RXF 393 = test: Growth inhibition of human RXF393 cells assessed as cell growth at 10^-8 M incubated for 48 hrs by sulforhodamine B assay relative to control; type: functional; conditions: RXF 393, 48 h, read-out: Activity
# PC-3 = test: Growth inhibition of human PC3 cells assessed as cell growth at 10^-8 M incubated for 48 hrs by sulforhodamine B assay relative to control; type: functional; conditions: PC-3, 48 h, read-out: Activity
# SK-OV-3 = test: Growth inhibition of human SKOV3 cells assessed as cell growth at 10^-8 M incubated for 48 hrs by sulforhodamine B assay relative to control; type: functional; conditions: SK-OV-3, 48 h, read-out: Activity
# COLO 205 = test: Cytotoxicity against human COLO205 cells after 48 hrs by SRB assay; type: functional; conditions: COLO 205, 48 h; for GI50: read-out: GI50; for CC50: read-out: LC50 (the source's name); for TGI: read-out: TGI
# UACC-257 [9] = test: Growth inhibition of human UACC257 cells assessed as cell growth at 10^-6 M incubated for 48 hrs by sulforhodamine B assay relative to control; type: functional; conditions: UACC-257, 48 h, read-out: Activity
# HCT-116 [10] = test: Growth inhibition of human HCT116 cells assessed as cell growth at 10^-6 M incubated for 48 hrs by sulforhodamine B assay relative to control; type: functional; conditions: HCT-116, 48 h, read-out: Activity
# HL-60(TB) = test: Growth inhibition of human HL-60(TB) cells assessed as cell growth at 10^-5 M incubated for 48 hrs by sulforhodamine B assay relative to control; type: functional; conditions: HL-60, 48 h, read-out: Activity
# NCI/ADR-RES = test: Growth inhibition of human NCI/ADR-RES cells assessed as cell growth at 10^-5 M incubated for 48 hrs by sulforhodamine B assay relative to control; type: functional; conditions: read-out: Activity
Compound,growth at 100 µM (K562 [1]) [%],growth at 0.1 µM (HCT-15) [%],growth at 100 µM (CCRF-CEM) [%],growth at 10 µM (OVCAR-5) [%],growth at 0.1 µM (ACHN) [%],growth at 1 µM (K562 [2]) [%],growth at 0.01 µM (SNB-19) [%],GI50 (M14 [3]) [µM],CC50 (M14 [3]) [µM],TGI (M14 [3]) [µM],growth at 0.1 µM (SR) [%],growth at 1 µM (SF-295) [%],growth at 10 µM (UACC-257 [4]) [%],GI50 (Malme-3M) [µM],CC50 (Malme-3M) [µM],TGI (Malme-3M) [µM],growth at 0.01 µM (HCT-116 [5]) [%],IC50 (HMEC-1) [µM],growth at 0.1 µM (M14 [6]) [%],growth at 0.01 µM (EKVX) [%],also measured
C#C[C@@]1(O)[C@@H](CO)O[C@@H](n2cc(Cl)c3c(N)ncnc32)[C@@H]1O,7 to 8,57 to 61,2 to 5,13 to 14,72,7,68 to 94,0.157 to 0.2,> 100,0.52 to 0.659,34 to 46,13 to 20,34 to 42,0.223 to 0.262,> 100,0.858 to 11.8,67 to 73,0.0035,69 to 79,83 to 89,growth at 1 µM (A498 [7]): -63%; growth at 0.1 µM (SNB-75): 104 to 110%; IC50 (L1210): 0.014 µM; GI50 (A498 [8]): 0.225 to 0.334 µM; CC50 (A498 [8]): 0.842 to 5.62 µM; TGI (A498 [8]): 0.435 to 1 µM; GI50 (SK-MEL-2): 0.0835 to 0.146 µM; CC50 (SK-MEL-2): > 100 µM; TGI (SK-MEL-2): 0.268 to 0.481 µM; growth at 0.01 µM (RXF 393): 101 to 108%; growth at 0.01 µM (PC-3): 91 to 94%; growth at 0.01 µM (SK-OV-3): 84 to 94%; GI50 (COLO 205): 0.0712 to 0.157 µM; CC50 (COLO 205): 10 to 40.4 µM; TGI (COLO 205): 0.276 to 0.521 µM; growth at 1 µM (UACC-257 [9]): 12 to 29%
C#C[C@@]1(O)[C@@H](CO)O[C@@H](n2cc(Br)c3c(N)ncnc32)[C@@H]1O,7,45 to 63,3 to 4,11 to 12,75,7 to 10,64 to 98,0.145 to 0.353,75.3 to 100,12.9 to 14.2,20 to 46,24 to 36,37 to 43,0.627 to 0.799,81.9 to 82.6,12.2 to 14.1,83,0.0045,56 to 81,85,growth at 1 µM (HCT-116 [10]): 2 to 3%; growth at 10 µM (HL-60(TB)): -51%; growth at 10 µM (NCI/ADR-RES): -9%; growth at 0.1 µM (SNB-75): 81 to 96%; IC50 (L1210): 0.028 µM; GI50 (A498 [8]): 0.185 to 0.28 µM; CC50 (A498 [8]): 0.94 to 4.21 µM; TGI (A498 [8]): 0.417 to 0.828 µM; GI50 (SK-MEL-2): 0.197 to 0.916 µM; CC50 (SK-MEL-2): 49.5 to 100 µM; TGI (SK-MEL-2): 0.43 to 0.758 µM; growth at 0.01 µM (RXF 393): 99%; growth at 0.01 µM (PC-3): 86 to 92%; growth at 0.01 µM (SK-OV-3): 91 to 93%; GI50 (COLO 205): 0.0436 to 0.182 µM; CC50 (COLO 205): 8.04 to 100 µM; TGI (COLO 205): 0.235 to 0.903 µM; growth at 1 µM (UACC-257 [9]): 60 to 73%
